ChEMBL document CHEMBL1287654, “Anticancer activity of N-bis(trifluoromethyl)alkyl-N'-(polychlorophenyl) and N'-(1,2,4-triazolyl) ureas” (2010)

Key:
Type in all cases: functional
UACC-62 = test: Growth inhibition of human UACC62 cells after 48 hrs by sulforhodamine B assay; details: UACC-62, 48 h
In short: (§1)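 NCI 60-cell-line main screen across nine tumor types, with five log dose range per compound. GI50 is the molar concentration giving half growth inhibition, reported as the log of the molar concentration that inhibits 50% net cell growth.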

OVCAR-4 = test: Growth inhibition of human OVCAR4 cells after 48 hrs by sulforhodamine B assay; details: OVCAR-4, 48 h
In short: (§2)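 NCI 60-cell-line main test over a five-log dose range. GI50 is the molar concentration giving half-growth inhibition, reported as log molar. Subpanel values are median GI50 across that subpanel's lines. Where 50% inhibition was not reached within the tested interval, the highest tested concentration was used.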

[1] = Growth inhibition of human ovarian cancer cell after 48 hrs by sulforhodamine B assay; details: Cancer cell lines
In short: (§3)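 Subpanel median growth inhibitory concentration: the average sensitivity of each tumor-type subpanel of the NCI 60-cell-line panel, derived from per-cell-line GI50 values. GI50 values came from a five log dose range and are expressed as log molar concentration for 50% net growth inhibition.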

LOX IMVI = test: Growth inhibition of human LOXIMVI cells after 48 hrs by sulforhodamine B assay; in short: as §2
SK-MEL-2 = test: Growth inhibition of human SK-MEL-2 cells after 48 hrs by sulforhodamine B assay; details: SK-MEL-2, 48 h; in short: as §2
TK-10 = test: Growth inhibition of human TK10 cells after 48 hrs by sulforhodamine B assay; details: TK-10, 48 h; in short: as §1
MDA-MB-231 = test: Growth inhibition of human MDA-MB-231 cells after 48 hrs by sulforhodamine B assay; details: MDA-MB-231, 48 h; in short: as §2
[2] = Growth inhibition of human renal cancer cell after 48 hrs by sulforhodamine B assay; details: Cancer cell lines; in short: as §3
SK-MEL-28 = test: Growth inhibition of human SK-MEL-28 cells after 48 hrs by sulforhodamine B assay; details: SK-MEL-28, 48 h; in short: as §2
[3] = Growth inhibition of human Hs 578T cells after 48 hrs by sulforhodamine B assay; in short: as §2
A498 = test: Growth inhibition of human A498 cells after 48 hrs by sulforhodamine B assay; details: A498, 48 h; in short: as §2
BT-549 = test: Growth inhibition of human BT549 cells after 48 hrs by sulforhodamine B assay; details: BT-549, 48 h; in short: as §2
MDA-MB-435 = test: Growth inhibition of human MDA-MB-435 cells after 48 hrs by sulforhodamine B assay; details: MDA-MB-435, 48 h; in short: as §2
ACHN = test: Growth inhibition of human ACHN cells after 48 hrs by sulforhodamine B assay; in short: as §2
SK-OV-3 = test: Growth inhibition of human SKOV3 cells after 48 hrs by sulforhodamine B assay; details: SK-OV-3, 48 h; in short: as §2
SF-295 = test: Growth inhibition of human SF295 cells after 48 hrs by sulforhodamine B assay; details: SF-295, 48 h; in short: as §2
SW-620 = test: Growth inhibition of human SW620 cells after 48 hrs by sulforhodamine B assay; details: SW-620, 48 h; in short: as §1
SNB-19 = test: Growth inhibition of human SNB19 cells after 48 hrs by sulforhodamine B assay; details: SNB-19, 48 h; in short: as §1
[4] = Growth inhibition of human prostate cancer cell after 48 hrs by sulforhodamine B assay; details: Cancer cell lines; in short: as §3
KM12 = test: Growth inhibition of human KM12 cells after 48 hrs by sulforhodamine B assay; details: KM12, 48 h; in short: as §2
NCI-H522 = test: Growth inhibition of human NCI-H522 cells after 48 hrs by sulforhodamine B assay; details: NCI-H522, 48 h; in short: as §2
UACC-257 = test: Growth inhibition of human UACC257 cells after 48 hrs by sulforhodamine B assay; details: UACC-257, 48 h; in short: as §1
SK-MEL-5 = test: Growth inhibition of human SK-MEL-5 cells after 48 hrs by sulforhodamine B assay; details: SK-MEL-5, 48 h; in short: as §2
A549 = test: Growth inhibition of human A549 cells after 48 hrs by sulforhodamine B assay; details: A549, 48 h; in short: as §2
OVCAR-5 = test: Growth inhibition of human OVCAR5 cells after 48 hrs by sulforhodamine B assay; details: OVCAR-5, 48 h; in short: as §2
K562 = test: Growth inhibition of human K562 cells after 48 hrs by sulforhodamine B assay; details: K562, 48 h; in short: as §2
MDA-N = test: Growth inhibition of human MDA-N cells after 48 hrs by sulforhodamine B assay; in short: as §2
NCI-H460 = test: Growth inhibition of human NCI-H460 cells assessed as cell growth at 100 uM after 48 hrs by sulforhodamine B assay relative to control; details: NCI-H460, 48 h, read-out: Activity
In short: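 One-dose pre-test on MCF7, NCI-H460 and SF-268. Cells were inoculated and pre-incubated on a microtiter plate, then given a single 10^-4 M dose and incubated 48 h. Growth was read spectrophotometrically and expressed as percent of untreated control cells; negative values indicate cell kill.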

SR = test: Growth inhibition of human SR cells after 48 hrs by sulforhodamine B assay; in short: as §1
Malme-3M = test: Growth inhibition of human MALME-3M cells after 48 hrs by sulforhodamine B assay; in short: as §2
M14 = test: Growth inhibition of human M14 cells after 48 hrs by sulforhodamine B assay; details: M14, 48 h; in short: as §2
[5] = Growth inhibition of human CNS cancer cell after 48 hrs by sulforhodamine B assay; details: Cancer cell lines; in short: as §2
SF-268 = test: Growth inhibition of human SF268 cells after 48 hrs by sulforhodamine B assay; details: SF-268, 48 h; in short: as §2
HL-60(TB) = test: Growth inhibition of human HL-60(TB) cells after 48 hrs by sulforhodamine B assay; details: HL-60, 48 h
In short: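 NCI 60-cell-line panel run over a five-log dose range. GI50 is reported as the log of the molar concentration giving 50% net cell-growth inhibition, from dose-response against untreated controls. Where that effect was not reached within the concentration interval, the highest tested concentration was used in the calculation.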

HCT-116 = test: Growth inhibition of human HCT116 cells after 48 hrs by sulforhodamine B assay; details: HCT-116, 48 h; in short: as §2
RXF 393 = test: Growth inhibition of human RXF393 cells after 48 hrs by sulforhodamine B assay; details: RXF 393, 48 h; in short: as §2
SN12C = test: Growth inhibition of human SN12C cells after 48 hrs by sulforhodamine B assay; in short: as §1
HOP-62 = test: Growth inhibition of human HOP62 cells after 48 hrs by sulforhodamine B assay; details: HOP-62, 48 h; in short: as §2
MOLT-4 = test: Growth inhibition of human MOLT4 cells after 48 hrs by sulforhodamine B assay; details: MOLT-4, 48 h; in short: as §2
[6] = Growth inhibition of human colon cancer cell after 48 hrs by sulforhodamine B assay; details: Cancer cell lines; in short: as §3
HCC 2998 = test: Growth inhibition of human HCC2998 cells after 48 hrs by sulforhodamine B assay; details: HCC 2998, 48 h; in short: as §2
HOP-92 = test: Growth inhibition of human HOP92 cells after 48 hrs by sulforhodamine B assay; details: HOP-92, 48 h; in short: as §2
UO-31 = test: Growth inhibition of human UO31 cells after 48 hrs by sulforhodamine B assay; details: UO-31, 48 h; in short: as §1

With `CC(NC(=O)Nc1cc(Cl)ccc1Cl)(C(F)(F)F)C(F)(F)F` the GI50 (UACC-62) was greater than 100 µM, the GI50 (OVCAR-4) was 10.7 µM and the GI50 [1] was 24 µM. The GI50 (LOX IMVI) was 7.76 µM, the GI50 (SK-MEL-2) was 12.3 µM and the GI50 (TK-10) was 19.5 µM. The GI50 (MDA-MB-231) was 30.2 µM, the GI50 [2] was 15.1 µM and the GI50 (SK-MEL-28) was greater than 100 µM. The GI50 [3] was 3.16 µM, the GI50 (A498) was greater than 100 µM and the GI50 (BT-549) was greater than 100 µM. The GI50 (MDA-MB-435) was greater than 100 µM, the GI50 (ACHN) was 5.13 µM and the GI50 (SK-OV-3) was greater than 100 µM. The GI50 (SF-295) was 3.47 µM, the GI50 (SW-620) was greater than 100 µM and the GI50 (SNB-19) was greater than 100 µM. It also gave a GI50 [4] of 5.75 µM, a GI50 (KM12) of 4.37 µM and a GI50 (NCI-H522) of 3.09 µM. The GI50 (UACC-257) was 75.9 µM, the GI50 (SK-MEL-5) was 25.1 µM and the GI50 (A549) was 5.62 µM. The GI50 (OVCAR-5) was greater than 100 µM, the GI50 (K562) was 5.89 µM and the GI50 (MDA-N) was greater than 100 µM. The growth at 100 µM (NCI-H460) was 17%, the GI50 (SR) was 7.41 µM and the GI50 (Malme-3M) was 17.8 µM. The GI50 (M14) was greater than 100 µM, the GI50 [5] was 20 µM and the GI50 (SF-268) was 72.4 µM. For the same molecule, the GI50 (HL-60(TB)) was 17.4 µM, the GI50 (HCT-116) was 4.9 µM and the GI50 (RXF 393) was 77.6 µM. The GI50 (SN12C) was 8.71 µM, the GI50 (HOP-62) was 63.1 µM and the GI50 (MOLT-4) was 9.55 µM. It also gave a GI50 [6] of 7.08 µM, a GI50 (HCC 2998) of 3.8 µM and a GI50 (HOP-92) of 6.92 µM. The GI50 (UO-31) was 2.4 µM.
In the case of `CCC(NC(=O)Nc1cc(Cl)ccc1Cl)(C(F)(F)F)C(F)(F)F`, the GI50 (UACC-62) is reported as 4.17 µM, the GI50 (OVCAR-4) is reported as 5.62 µM and the GI50 [1] is reported as 5.5 µM. The GI50 (LOX IMVI) was 4.07 µM, the GI50 (SK-MEL-2) was 2.19 µM and the GI50 (TK-10) was 2.24 µM. It also gave a GI50 (MDA-MB-231) of 3.31 µM, a GI50 [2] of 3.89 µM and a GI50 (SK-MEL-28) of 12 µM. It also gave a GI50 [3] of 5.25 µM, a GI50 (A498) of 4.17 µM and a GI50 (BT-549) of 10.5 µM. It also gave a GI50 (MDA-MB-435) of 5.13 µM, a GI50 (ACHN) of 3.89 µM and a GI50 (SK-OV-3) of 10.7 µM. The GI50 (SF-295) was 3.47 µM, the GI50 (SW-620) was 5.25 µM and the GI50 (SNB-19) was 4.68 µM. For the same molecule, the GI50 [4] was 3.16 µM, the GI50 (KM12) was 4.07 µM and the GI50 (NCI-H522) was 2.82 µM. For the same molecule, the GI50 (UACC-257) was 4.79 µM, the GI50 (SK-MEL-5) was 6.61 µM and the GI50 (A549) was 3.47 µM. It also gave a GI50 (OVCAR-5) of 4.79 µM, a GI50 (K562) of 3.55 µM and a GI50 (MDA-N) of 4.17 µM. The growth at 100 µM (NCI-H460) was -100%, the GI50 (SR) was 3.39 µM and the GI50 (Malme-3M) was 8.13 µM. The GI50 (M14) was 5.13 µM, the GI50 [5] was 4.47 µM and the GI50 (SF-268) was 4.79 µM. For the same molecule, the GI50 (HL-60(TB)) was 4.17 µM, the GI50 (HCT-116) was 3.24 µM and the GI50 (RXF 393) was 10 µM. It also gave a GI50 (SN12C) of 2.82 µM, a GI50 (HOP-62) of 10.7 µM and a GI50 (MOLT-4) of 3.72 µM. It also gave a GI50 [6] of 4.68 µM, a GI50 (HCC 2998) of 1.15 µM and a GI50 (HOP-92) of 4.68 µM. The GI50 (UO-31) was 2.63 µM.
